Published values of several laboratories.
Compare with care: the assays were run in different laboratories.
Target: Tyrosine-protein kinase HCK (HCK, Homo sapiens, UniProt P08631)

| Compound | read-out | method | concentration | remaining binding |
| --- | --- | --- | --- | --- |
| O=C(NCc1ncc(C(F)(F)F)cc1Cl)c1ccc2c(c1)C1(CCS(=O)(=O)CC1)[C@@H](C1CC1)N2S(=O)(=O)c1ccc(F)cc1 | cell-free assay | competition with immobilised ligand | 1 µM | 86% |
| N[C@@H]1CCN(c2nccc(-c3cnn4ncccc34)n2)C1 | binding |  | 1 µM | 100% |
| Cc1nc(C2CCN(C(=O)c3ccc(OC(F)(F)F)cc3N)CC2)c2ncc(N3CCN(C)CC3)cc2n1 | cell-free assay | competition with immobilised ligand | 1 µM | 95% |
| O=C(NCCCN1CCOCC1)c1ccc(Nc2nccc(-c3cc4ccccc4s3)n2)cc1 | binding | competition with immobilised ligand | 1 µM | 95% |
| O=C(Nc1cnc(Oc2ccc(F)cc2)nc1)N1CCc2ncccc2[C@@H]1c1ccc(F)cc1 | cell-free assay | competition with immobilised ligand | 1 µM | 96% |
| O=C(NCCCN1CCOCC1)c1ccc(Nc2ncc(Cl)c(-c3ccc(Cl)s3)n2)cc1 | binding | competition with immobilised ligand | 1 µM | 100% |
| c1cncc(-c2cccc(Nc3nccc(NC4CCCCC4)n3)c2)c1 | binding | competition with immobilised ligand | 10 µM | 3.1% |
| COc1ccc2c(O[C@@H]3C[C@H]4C(=O)N[C@]5(C(=O)O)CC5/C=C\CCCCC[C@H](NC(=O)OC5CCCC5)C(=O)N4C3)cc(-c3csc(NC(=O)C(C)C)n3)nc2c1C (stereo partly drawn) | cell-free assay | competition with immobilised ligand | 1 µM | 100% |
| O=C(Nc1c[nH]nc1C(=O)NC1CCNCC1)c1cc(F)cc(F)c1 | binding | competition with immobilised ligand | 1 µM | 100% |
| Cc1cnn2ncc(-c3ccnc(N(C)C)n3)c2c1 | binding |  | 1 µM | 100% |
| CS(=O)(=O)c1cc(C2(NC(=O)c3cncc4c3cnn4-c3ccc(F)cc3)CC2)ccn1 | cell-free assay | competition with immobilised ligand | 1 µM | 100% |
| Cc1cnc(Nc2ccc(C(=O)N3CCC(N4CCCC4)CC3)cc2)nc1-c1cc2ccccc2s1 | binding | competition with immobilised ligand | 1 µM | 74% |
| COc1cnc(Nc2cccc(S(N)(=O)=O)c2)nc1N1CCN(c2ccccc2)CC1 | binding | competition with immobilised ligand | 1 µM | 100% |
| CC1CCCN1c1nccc(-c2cnn3ncccc23)n1 (stereo not drawn) | binding |  | 1 µM | 100% |
| Nc1ncc2c(n1)-c1c([nH]c3ccc(C#CC4CC4)cc13)CCCC2 | binding | competition with immobilised ligand | 1 µM | 100% |
| C[C@@H]1CCN(c2nccc(-c3cnn4ncccc34)n2)C1 | binding |  | 1 µM | 84% |
| COc1ncc2cc3ccccc3nc2c1C#N | cell-free assay | competition with immobilised ligand | 5 µM | 100% |
| c1cnn2ncc(-c3ccnc(N4CCC45COC5)n3)c2c1 | binding |  | 1 µM | 90% |
| CNC(=O)[C@@H]1CC[C@@H](n2c(-c3ccc4cnccc4c3)nc3ccc(C(=O)NCc4cccc(C(N)=O)c4)cc32)C1 | binding | competition with immobilised ligand | 1 µM | 93% |
| CN(CCCC(F)(F)F)c1nccc(-c2cnn3ncccc23)n1 | binding |  | 1 µM | 99% |
| CO[C@@H](C)c1c(Nc2ccc([C@H](N(C)C(=O)C3CCS(=O)(=O)CC3)C(F)(F)F)cc2)cnc2cc(Cl)nn12 | cell-free assay | competition with immobilised ligand | 1 µM | 100% |
